Data as given in article PMC2212161 (The Journal of Experimental Medicine, 1998).
Like-named read-outs stand apart in the source and are kept apart here.

Key:
[1] = tested on: Fas-stimulated Jurkat cells; test: PS externalization; type: cell-based, human; details: Fas stimulation 4 h, Fig. 9 B; for PS externalization (increase in annexin V binding): inhibitor 100 μM pretreated 1 h
Method in brief: (§1)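 Jurkat cells (5 × 10⁵) were pretreated 1 h with inhibitor, then stimulated with anti-Fas for 4 h. Cells were mesh-filtered and analysed at once by flow cytometry.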

F22/caspase-7 [2] = type: cell-based, human
Caspase-8 = test: Sensitivity of caspase-8 to DMQD-CHO; type: biochemical; details: data not shown
[3] = tested on: Fas-stimulated Jurkat cells; test: Mitochondrial PT; type: cell-based, human; details: Fas stimulation 4 h, Fig. 9 B
Method in brief: as §1

[4] = tested on: Fas-stimulated Jurkat cells; test: Apoptotic body formation; type: cell-based, human; details: for Appearance of the cell population with the lowest FSC: flow cytometry; for Apoptotic body formation: phase contrast microscopy, Fig. 8
Method in brief: (§2)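 Jurkat cells were preincubated 1 h at 37°C with inhibitor or 1% DMSO, then stimulated with anti-Fas mAb for 4 h. Cell size was read as forward scatter in flow cytometry, from PhiPhiLux-loaded or PI-stained cells. Reference was the lower FSC border of normally growing cells. Cell shape and apoptotic bodies were viewed by phase contrast microscopy.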

F17/caspase-3-p17 [5] = test: Cell-free caspase activation in Jurkat extracts triggered by caspase-8: F17; type: biochemical, human
F22/caspase-7 [6] = test: Cell-free caspase activation in Jurkat extracts triggered by caspase-8: F22; type: biochemical, human
NuMA [7] = test: Immunoblotting for NuMA cleavage in Fas-stimulated Jurkat cells; type: cell-based, human; details: Fig. 5 B
Method in brief: (§3)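 Jurkat cells were preincubated with inhibitor, then Fas-stimulated. Whole-cell extracts were made by boiling pellets 3 min in SDS sample buffer (50 mM Tris-HCl pH 6.8, 15% sucrose, 3% SDS). Gels were 5% SDS-PAGE for NuMA (rabbit polyclonal r240-C) and 10% for PARP (mAb C-2-10) and PAK2 (rabbit anti-ste20-subdomain VI). Proteins were blotted to nitrocellulose and cleavage fragments immunodetected.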

[8] = tested on: caspase activity in Fas-stimulated Jurkat cells; test: Flow cytometric analysis of intracellular caspase activity with PhiPhiLux-G2D2; type: cell-based, human; details: inhibitor 100 μM alone without Fas stimulation; data not shown
F19/caspase-6 [9] = test: Cell-free caspase activation in Jurkat extracts triggered by caspase-8: F19; type: biochemical, human
F17/caspase-3-p17 [10] = type: cell-based, human
F19/caspase-6 [11] = type: cell-based, human; details: inhibitor 10–100 μM preincubated before Fas receptor cross-linking; Fig. 2 C
PAK2 = test: Immunoblotting for PAK2 cleavage in Fas-stimulated Jurkat cells; type: cell-based, human; details: Fig. 5 D
Method in brief: as §3

PARP = test: Immunoblotting for PARP cleavage in Fas-stimulated Jurkat cells; type: cell-based, human; details: Fig. 5 C
Method in brief: as §3

F20/caspase-3-p20 [12] = type: cell-based, human
[13] = tested on: Fas-stimulated Jurkat cells; test: Nuclear morphological changes; type: cell-based, human; details: inhibitor 100 μM preincubated 1 h 37°C; anti-Fas mAb 4 h; DAPI; Fig. 6
Method in brief: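 Jurkat cells were preincubated 1 h at 37°C with inhibitor (1, 10 or 100 μM) or 1% DMSO, then stimulated with anti-Fas mAb for 4 h; unstimulated cells were kept 4 h as control. Cells were fixed with 1% glutaraldehyde, stained with 2 μg/ml DAPI, and scored microscopically for chromatin condensation, nuclear shrinkage and fragmentation.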

[14] = tested on: Fas-stimulated Jurkat cells; test: Shrinkage of cytoplasm / cell size; type: cell-based, human; details: for Shrinkage of cytoplasm / decrease in cell size (FSC): Figs. 3 B and 7 B; for Fas-induced shrinkage of cells: phase contrast microscopy, Fig. 8
Method in brief: as §2

F19/caspase-6 [15] = details: cited from earlier work
[16] = tested on: active caspases in Jurkat cytoplasmic extracts; type: biochemical, human; details: inhibitor 10 μM; Fig. 2 A
F20/caspase-3-p20 [17] = details: cited from earlier work
[18] = tested on: Fas-stimulated Jurkat cells; test: Flow cytometric analysis of DNA fragmentation; type: cell-based, human; details: anti-Fas mAb 4 h, Fig. 7 B
Method in brief: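 Jurkat cells were pretreated with inhibitor, then given anti-Fas mAb for 4 h. Cells (10⁶) were fixed in 70% ethanol for 2 h on ice, washed in PBS, and treated with 10 μg/ml RNase A for 30 min at 37°C. They were stained with 50 μg/ml propidium iodide for 30 min on ice in the dark, and PI (log scale) was recorded against forward scatter by flow cytometry.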

[19] = tested on: KB epidermal carcinoma cells; details: inhibitor 50 μM; cited from earlier work
NuMA [20] = details: Fas-stimulated Jurkat cells; cited from earlier work
[21] = tested on: active caspases in Fas-stimulated Jurkat cells; type: cell-based, human; details: inhibitor 100 μM, preincubated 1 h; anti-Fas mAb 4 h; Fig. 1 A
F20/caspase-3-p20 [22] = test: Cell-free caspase activation in Jurkat extracts triggered by caspase-8: F20; type: biochemical, human; details: inhibitor 10 nM added before caspase-8; data not shown
pro–caspase-7 = test: Processing of pro–caspase-7 in Fas-stimulated Jurkat cells; type: cell-based, human; details: inhibitor 100 μM; same blot reprobed with anti–caspase-7 Ab; Fig. 1 B
Method in brief: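 The affinity-labeling blot from Jurkat cells (inhibitor preincubation 1 h, anti-Fas CH-11 100 ng/ml, 4 h, serum-free RPMI-1640) was reprobed with anti-caspase-7 antibody to follow pro-caspase-7 processing.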

[23] = inhibitor 100 μM pretreated 1 h
[24] = inhibitor 10–100 μM preincubated before Fas receptor cross-linking, Fig. 2 C
[25] = inhibitor 100 μM, flow cytometry
[26] = inhibitor 10 μM, preincubated 1 h, anti-Fas mAb 4 h, Fig. 1 A
[27] = inhibitor 10 nM added before caspase-8, data not shown

Ac-DMQD-aldehyde [DMQD-CHO]
PS externalization (increase in annexin V binding) [1]: suppressed | Activation of caspase-7 (time course) (F22/caspase-7 [2]; inhibitor 100 μM preincubated 1 h, Fig. 2 D): uninterrupted | Labeling of F22 (F22/caspase-7 [2]; inhibitor up to 100 μM, Fig. 2 C): persisted | Sensitivity of caspase-8 (Caspase-8): relatively insensitive | Mitochondrial PT [3, 23]: not affected | Appearance of the cell population with the lowest FSC ([4]; inhibitor 100 μM, Figs. 3 B and 7 B): suppressed | Apoptotic body formation ([4]; inhibitor 100 μM): formed no apoptotic bodies | Labeling of F17/caspase-3-p17 (F17/caspase-3-p17 [5]; inhibitor 1–2 μM, Jurkat extract preincubated, caspase-8, 4 h 37°C, Fig. 2 A): suppressed | Labeling of F22/caspase-7 (F22/caspase-7 [6]; inhibitor up to 5 μM, Fig. 2 A): unhindered | Generation of the 160-kD NuMA fragment (NuMA [7]; inhibitor 100 μM): blocked | Generation of the 180-kD NuMA fragment (NuMA [7]; inhibitor 100 μM): blocked | Increase in PhiPhiLux-G2D2 fluorescence or cell shrinkage [8]: did not induce | Concentration preventing appearance of F19/caspase-6 (F19/caspase-6 [9]; preincubation before addition of caspase-8, Fig. 2 A): 1 to 2 µM | Labeling of F17/caspase-3-p17 (F17/caspase-3-p17 [10]; [24]): suppressed | Appearance of F19/caspase-6 (F19/caspase-6 [11]): blocked | Cleavage of PAK2 (PAK2; inhibitor 100 μM): suppressed | PARP cleavage (PARP; inhibitor 100 μM): only weakly inhibited | Labeling of F20/caspase-3-p20 (F20/caspase-3-p20 [12]; [24]): suppressed | Nuclear morphological changes [13]: completely blocked | Shrinkage of cytoplasm / decrease in cell size (FSC) [14, 25]: proceeded to a significant degree | Fas-induced shrinkage of cells ([14]; inhibitor 100 μM): Neither 100 μM DMQD-CHO (Fig. 8 h) nor 10 μM VEID-CHO (Fig. 8 d) affected | Concentration required to block activity of caspase-6 relative to caspase-7 (F19/caspase-6 [15]; higher for caspase-6): ~10 fold | Activity of F19/caspase-6 (F19/caspase-6 [15]; inhibitor even at 100 μM): insensitive | Caspase labeling (all) [16]: loss of all labeling | Concentrations previously shown to block the activity of F20/caspase-3-p20 (F20/caspase-3-p20 [17]): 1 to 2 µM | DNA fragmentation ([18]; inhibitor 100 μM): completely inhibited

benzyloxycarbonyl-Asp-Glu-Val-Asp(OMe)-fluoromethylketone [zDEVD-FK]
Fas-induced chromatin condensation and apoptotic body formation [19]: abolished

DEVD-CHO
NuMA cleavage (NuMA [20]): blocked

acetyl-Val-Ileu-Asp-aldehyde [VEID-CHO]
PS externalization ([1]; inhibitor 10 μM pretreated 1 h): Neither PT nor PS externalization were affected | PS externalization (increase in annexin V binding) [1]: markedly inhibited | Labeling of F22/caspase-7 (F22/caspase-7 [2]; [26]): unaffected | Mitochondrial PT ([3]; inhibitor 10 μM pretreated 1 h): Neither PT nor PS externalization were affected | Mitochondrial PT [3, 23]: markedly inhibited | Appearance of the cell population with the lowest FSC ([4]; inhibitor 10 μM, Fig. 7 B): had no effect | Apoptotic body formation ([4]; inhibitor up to 10 μM): did not prevent | Activation of caspase-3-p17 in cell-free activation (F17/caspase-3-p17 [5]; [27]): minimal effects | Activation of caspase-7 in cell-free activation (F22/caspase-7 [6]; [27]): minimal effects | Proteolysis yielding the 180-kD NuMA fragments (NuMA [7]; inhibitor 1 μM): not affected | 180-kD NuMA fragment (NuMA [7]; inhibitor 10 μM): moderate decrease | Production of the 160-kD NuMA fragment (NuMA [7]; inhibitor 1–10 μM): suppressed | Activity of caspase-6 in cell-free activation (F19/caspase-6 [9]; [27]): selectively blocked | Labeling of F17/caspase-3-p17 (F17/caspase-3-p17 [10]; [26]): Suppression | Cleavage of PAK2 (PAK2; inhibitor up to 10 μM): failed to affect | PARP cleavage (PARP; inhibitor 1 μM): did not affect | PARP cleavage (PARP; inhibitor 10 μM): Partial blockade | PARP cleavage (PARP; inhibitor 100 μM): markedly suppressed | Labeling of F20/caspase-3-p20 (F20/caspase-3-p20 [12]; [26]): unaffected | Cell size (FSC) ([14]; inhibitor 10 μM, flow cytometry, Fig. 7 B): had no effect | Fas-induced shrinkage of cells ([14]; inhibitor 10 μM): Neither 100 μM DMQD-CHO (Fig. 8 h) nor 10 μM VEID-CHO (Fig. 8 d) affected | Shrinkage of cytoplasm / decrease in cell size (FSC) [14, 25]: markedly suppressed | Fas-induced shrinkage of cells ([14]; inhibitor 100 μM): completely blocked | Caspase labeling (all) [21]: loss of all caspase labeling | Activation of caspase-3-p20 in cell-free activation (F20/caspase-3-p20 [22]): minimal effects | Processing of pro–caspase-7 (pro–caspase-7): blocked | DNA fragmentation ([18]; inhibitor 100 μM): suppresses both | DNA fragmentation ([18]; inhibitor up to 10 μM): did not prevent

benzyloxycarbonyl-Val-Ala-Asp(OMe)-fluoromethylketone [zVAD-fmk]
NuMA cleavage (NuMA [20]): blocked
